# Experimental data from ChEMBL document CHEMBL5058577, “EUbOPEN Chemogenomics Library 2 (Multiplex)” (2022).
# System: HEK-293T
# Assay: Multiplex assay against HEK293T
# Assay type: toxicity, cell-based
# Conditions: human
# Outline: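 With compound added, live cells were imaged on a CQ1 microscope at 37°C and 5% CO2; staining with Hoechst33342, BioTracker Green Microtubule Cytoskeleton Dye, MitoTracker Red and Annexin V Alexa Fluor 680 had been done at seeding. The CellPathfinder machine-learning gating scheme split cells into Hoechst high-intensity objects or normal cells, normal cells into healthy, pyknosed or fragmented nuclei, and pyknosed cells into mitotic or apoptotic. The tubulin, mitochondrial-mass and membrane-permeability phenotypes are per cents of healthy-nucleus cells.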
# [1] = 12 h, 1 µM, compound concentration 1 uM, replicate 1
# [2] = 12 h, 1 µM, compound concentration 1 uM, replicate 2
# [3] = 12 h, 10 µM, compound concentration 10 uM, replicate 1
# [4] = 12 h, 10 µM, compound concentration 10 uM, replicate 2
# [5] = 24 h, 1 µM, compound concentration 1 uM, replicate 1
# [6] = 24 h, 1 µM, compound concentration 1 uM, replicate 2
# [7] = 24 h, 10 µM, compound concentration 10 uM, replicate 1
# [8] = 24 h, 10 µM, compound concentration 10 uM, replicate 2
# [9] = 48 h, 1 µM, compound concentration 1 uM, replicate 1
# [10] = 48 h, 1 µM, compound concentration 1 uM, replicate 2
# [11] = 48 h, 10 µM, compound concentration 10 uM, replicate 1
# [12] = 48 h, 10 µM, compound concentration 10 uM, replicate 2
compound,measurement,setting,value
O=C1COc2nccc(-c3ccccc3F)c2CN1Cc1cc(C(F)(F)F)cc(C(F)(F)F)c1,Population Apoptotic (%),[1],31%
same,Population Fragmented Nuclei (%),[1],8%
same,Population Healthy Nuclei (%),[1],80%
same,Population Hoechst High Intensity Objects (%),[1],5%
same,Population Membrane Permeable-Phenotype (%),[1],0%
same,Population Mitochondria Different-Phenotype (%),[1],41%
same,Population Mitotic Cells (%),[1],68%
same,Population Normal (%),[1],94%
same,Population Pyknosed Nuclei (%),[1],10%
same,Population Tubulin-Different-Phenotype (%),[1],27%
same,Total Cell Count,[1],397
same,Population Apoptotic (%),[2],51%
same,Population Fragmented Nuclei (%),[2],4%
same,Population Healthy Nuclei (%),[2],83%
same,Population Hoechst High Intensity Objects (%),[2],10%
same,Population Mitochondria Different-Phenotype (%),[2],67%
same,Population Mitotic Cells (%),[2],48%
same,Population Normal (%),[2],89%
same,Population Pyknosed Nuclei (%),[2],11%
same,Population Tubulin-Different-Phenotype (%),[2],20%
same,Total Cell Count,[2],333
same,Population Apoptotic (%),[3],38%
same,Population Fragmented Nuclei (%),[3],10%
same,Population Healthy Nuclei (%),[3],76%
same,Population Hoechst High Intensity Objects (%),[3],9%
same,Population Membrane Permeable-Phenotype (%),[3],0%
same,Population Mitochondria Different-Phenotype (%),[3],67%
same,Population Mitotic Cells (%),[3],61%
same,Population Normal (%),[3],90%
same,Population Pyknosed Nuclei (%),[3],13%
same,Population Tubulin-Different-Phenotype (%),[3],68%
same,Total Cell Count,[3],475
same,Population Apoptotic (%),[4],57%
same,Population Fragmented Nuclei (%),[4],8%
same,Population Healthy Nuclei (%),[4],79%
same,Population Hoechst High Intensity Objects (%),[4],5%
same,Population Mitochondria Different-Phenotype (%),[4],76%
same,Population Mitotic Cells (%),[4],42%
same,Population Normal (%),[4],94%
same,Population Pyknosed Nuclei (%),[4],12%
same,Population Tubulin-Different-Phenotype (%),[4],39%
same,Total Cell Count,[4],382
same,Population Apoptotic (%),[5],21%
same,Population Fragmented Nuclei (%),[5],8%
same,Population Healthy Nuclei (%),[5],84%
same,Population Hoechst High Intensity Objects (%),[5],3%
same,Population Membrane Permeable-Phenotype (%),[5],0%
same,Population Mitochondria Different-Phenotype (%),[5],32%
same,Population Mitotic Cells (%),[5],78%
same,Population Normal (%),[5],96%
same,Population Pyknosed Nuclei (%),[5],7%
same,Population Tubulin-Different-Phenotype (%),[5],23%
same,Total Cell Count,[5],517
same,Population Apoptotic (%),[6],59%
same,Population Fragmented Nuclei (%),[6],5%
same,Population Healthy Nuclei (%),[6],87%
same,Population Hoechst High Intensity Objects (%),[6],8%
same,Population Mitochondria Different-Phenotype (%),[6],39%
same,Population Mitotic Cells (%),[6],40%
same,Population Normal (%),[6],91%
same,Population Pyknosed Nuclei (%),[6],6%
same,Population Tubulin-Different-Phenotype (%),[6],12%
same,Total Cell Count,[6],428
same,Population Apoptotic (%),[7],52%
same,Population Fragmented Nuclei (%),[7],10%
same,Population Healthy Nuclei (%),[7],76%
same,Population Hoechst High Intensity Objects (%),[7],5%
same,Population Membrane Permeable-Phenotype (%),[7],0%
same,Population Mitochondria Different-Phenotype (%),[7],71%
same,Population Mitotic Cells (%),[7],47%
same,Population Normal (%),[7],94%
same,Population Pyknosed Nuclei (%),[7],13%
same,Population Tubulin-Different-Phenotype (%),[7],68%
same,Total Cell Count,[7],520
same,Population Apoptotic (%),[8],36%
same,Population Fragmented Nuclei (%),[8],7%
same,Population Healthy Nuclei (%),[8],79%
same,Population Mitochondria Different-Phenotype (%),[8],72%
same,Population Mitotic Cells (%),[8],63%
same,Population Pyknosed Nuclei (%),[8],12%
same,Population Tubulin-Different-Phenotype (%),[8],44%
same,Total Cell Count,[8],492
same,Population Apoptotic (%),[9],27%
same,Population Fragmented Nuclei (%),[9],13%
same,Population Healthy Nuclei (%),[9],80%
same,Population Hoechst High Intensity Objects (%),[9],2%
same,Population Membrane Permeable-Phenotype (%),[9],0%
same,Population Mitochondria Different-Phenotype (%),[9],29%
same,Population Mitotic Cells (%),[9],72%
same,Population Normal (%),[9],97%
same,Population Pyknosed Nuclei (%),[9],6%
same,Population Tubulin-Different-Phenotype (%),[9],14%
same,Total Cell Count,[9],743
same,Population Apoptotic (%),[10],38%
same,Population Fragmented Nuclei (%),[10],9%
same,Population Healthy Nuclei (%),[10],81%
same,Population Hoechst High Intensity Objects (%),[10],4%
same,Population Mitochondria Different-Phenotype (%),[10],23%
same,Population Mitotic Cells (%),[10],61%
same,Population Normal (%),[10],95%
same,Population Pyknosed Nuclei (%),[10],8%
same,Population Tubulin-Different-Phenotype (%),[10],12%
same,Total Cell Count,[10],574
same,Population Apoptotic (%),[11],44%
same,Population Fragmented Nuclei (%),[11],13%
same,Population Healthy Nuclei (%),[11],75%
same,Population Hoechst High Intensity Objects (%),[11],3%
same,Population Membrane Permeable-Phenotype (%),[11],0%
same,Population Mitochondria Different-Phenotype (%),[11],63%
same,Population Mitotic Cells (%),[11],55%
same,Population Normal (%),[11],96%
same,Population Pyknosed Nuclei (%),[11],11%
same,Population Tubulin-Different-Phenotype (%),[11],46%
same,Total Cell Count,[11],713
same,Population Apoptotic (%),[12],56%
same,Population Fragmented Nuclei (%),[12],11%
same,Population Healthy Nuclei (%),[12],80%
same,Population Hoechst High Intensity Objects (%),[12],2%
same,Population Mitochondria Different-Phenotype (%),[12],51%
same,Population Mitotic Cells (%),[12],43%
same,Population Normal (%),[12],97%
same,Population Pyknosed Nuclei (%),[12],7%
same,Population Tubulin-Different-Phenotype (%),[12],25%
same,Total Cell Count,[12],669
